The nature of data set [1]: Solubility by nephelometric analysis. In kind it is physicochemical. The method, boiled down: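 Nephelometry after diluting compounds into the MAO-A assay mixture (100 mM potassium phosphate, pH 7.4).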
The subject of a further data set is Haemophilus influenzae. Briefly: Antibacterial activity against Haemophilus influenzae ATCC 51907. In kind it is functional. The method, boiled down:
(§1)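 CLSI broth microdilution, 64 to 0.06 µg/mL, 2% DMSO final. Media: S. aureus, Mueller Hinton broth; H. influenzae, MHB plus 0.5% yeast extract, 15 µg/mL hematin, 1.5 µg/mL NAD; S. pneumoniae, MHB plus 0.65% lysed horse blood. 35 °C, aerobic (S. aureus) or 5% CO2.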

The next data set has as its system Staphylococcus aureus. Briefly: Antibacterial activity against methicillin-susceptible Staphylococcus aureus AP601055. In kind it is functional. The method, boiled down:
as §1

For data set [2], the target named is T1, Amine oxidase [flavin-containing] A (Homo sapiens, UniProt P21397).
T1 sequence (P21397 whole entry): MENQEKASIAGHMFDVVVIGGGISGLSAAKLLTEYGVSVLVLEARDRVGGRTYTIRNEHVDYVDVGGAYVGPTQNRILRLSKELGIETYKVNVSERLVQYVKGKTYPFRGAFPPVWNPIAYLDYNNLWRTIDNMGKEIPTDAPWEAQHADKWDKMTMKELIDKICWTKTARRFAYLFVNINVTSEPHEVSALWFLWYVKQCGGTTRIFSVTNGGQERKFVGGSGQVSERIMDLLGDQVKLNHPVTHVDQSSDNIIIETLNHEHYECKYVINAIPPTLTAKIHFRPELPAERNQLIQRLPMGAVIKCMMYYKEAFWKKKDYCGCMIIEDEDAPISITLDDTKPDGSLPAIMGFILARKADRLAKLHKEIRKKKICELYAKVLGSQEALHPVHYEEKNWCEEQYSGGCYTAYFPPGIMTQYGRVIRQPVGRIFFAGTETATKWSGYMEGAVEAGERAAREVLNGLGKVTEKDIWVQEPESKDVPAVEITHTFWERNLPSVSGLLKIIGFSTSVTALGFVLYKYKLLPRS
Briefly: Inhibition of human liver MAOA expressed in yeast.

The subject of data set [3] is Streptococcus pneumoniae. Briefly: Antibacterial activity against penicillin-susceptible Streptococcus pneumoniae AP671401. It is filed as functional. In outline:
as §1

Data set [4] relates to Streptococcus pneumoniae. Briefly: Antibacterial activity against linezolid-resistant Streptococcus pneumoniae. In kind it is functional. In outline: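 Broth microdilution per CLSI guidelines. Compounds were dissolved in 100% DMSO and diluted to 2% DMSO (v/v), 64 to 0.06 µg/mL, in 2.2% (w/v) Mueller Hinton broth with 0.65% (v/v) lysed horse blood. Plates were incubated at 35 °C in 5% CO2 and read at 620 nm.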

In brackets after ≈: the same amount, converted by molar mass.

For orientation: kinetic solubility means solubility judged after dilution from a stock solution rather than from solid. Usually Ki stands for a measure of affinity in units of concentration, obtained from inhibition or displacement. A lower Ki goes with a stronger hold on the target.

With `CO[C@@H](C)c1ccc(-c2ccc(N3C[C@H](Cn4ccnn4)OC3=O)cc2F)cn1`, in data set [1], the solubility (kinetic) was over 400 µM. For the same molecule, the MIC in the data set with Haemophilus influenzae amounted to 16 µg/mL (≈ 40.3 µM); in the data set on Staphylococcus aureus, 1 µg/mL (≈ 2.52 µM); against Streptococcus pneumoniae [3], 0.25 µg/mL (≈ 0.629 µM); against Streptococcus pneumoniae [4], 4 µg/mL (≈ 10.1 µM). The same molecule displayed a Ki in data set [2] of 2.5 µM.
In data set [1], `CC(C)(O)c1ccc(-c2ccc(N3C[C@H](Cn4ccnn4)OC3=O)cc2F)cn1` returned a solubility (kinetic) of 200 µM (≈ 79.5 µg/mL). Moreover, the MIC against Haemophilus influenzae came out at 8 µg/mL (≈ 20.1 µM); in the data set with Staphylococcus aureus, 1 µg/mL (≈ 2.52 µM); with Streptococcus pneumoniae [3] it was 0.25 µg/mL (≈ 0.629 µM); in the data set with Streptococcus pneumoniae [4], 2 µg/mL (≈ 5.03 µM). The molecule further returned a Ki in data set [2] of 6 µM.
`O=C1O[C@@H](Cn2ccnn2)CN1c1ccc(-c2ccc(C(O)C3CCNCC3)nc2)c(F)c1` (some centres not stated) showed a solubility (kinetic) in data set [1] of over 400 µM. Further, the MIC was found to be 64 µg/mL (≈ 141 µM) in the data set with Haemophilus influenzae, 64 µg/mL (≈ 141 µM) in the data set on Staphylococcus aureus, 4 µg/mL (≈ 8.84 µM) in the data set on Streptococcus pneumoniae [3] and 32 µg/mL (≈ 70.7 µM) in the data set with Streptococcus pneumoniae [4]. In data set [2], this molecule gave a Ki of 136 µM.
As to `CC(C)NCC(O)c1ccc(-c2ccc(N3C[C@H](Cn4ccnn4)OC3=O)cc2F)cn1` (some centres not stated), in data set [1], the solubility (kinetic) is over 400 µM. In addition, the MIC with Haemophilus influenzae was 4 µg/mL (≈ 9.08 µM); in the data set on Staphylococcus aureus, 4 µg/mL (≈ 9.08 µM); against Streptococcus pneumoniae [3] it was 0.5 µg/mL (≈ 1.14 µM); against Streptococcus pneumoniae [4], 2 µg/mL (≈ 4.54 µM). The Ki in data set [2] is over 178 µM.
In data set [1], `CN(C)CC(O)c1ccc(-c2ccc(N3C[C@H](Cn4ccnn4)OC3=O)cc2F)cn1` (some centres not stated) had a kinetic solubility of over 400 µM. The MIC against Haemophilus influenzae came out at 4 µg/mL (≈ 9.38 µM); against Staphylococcus aureus, 4 µg/mL (≈ 9.38 µM); with Streptococcus pneumoniae [3] it was 0.25 µg/mL (≈ 0.586 µM); in the data set on Streptococcus pneumoniae [4], 2 µg/mL (≈ 4.69 µM). Besides, the Ki in data set [2] is over 178 µM.
Turning to `CC(=O)c1ccc(-c2ccc(N3C[C@H](Cn4ccnn4)OC3=O)cc2F)cn1`, the kinetic solubility in data set [1] worked out at 50 µM (≈ 19.1 µg/mL). In addition, the MIC in the data set with Haemophilus influenzae is 2 µg/mL (≈ 5.24 µM); against Staphylococcus aureus it was 0.25 µg/mL (≈ 0.656 µM); against Streptococcus pneumoniae [3] it was under 0.06 µg/mL; in the data set on Streptococcus pneumoniae [4], 0.5 µg/mL (≈ 1.31 µM). This molecule also registered a Ki in data set [2] of 0.7 µM.
Take `O=C(c1ccc(-c2ccc(N3C[C@H](Cn4ccnn4)OC3=O)cc2F)cn1)C1CNC1`: the solubility (kinetic) in data set [1] came to 200 µM (≈ 84.5 µg/mL). For the same molecule, the MIC came to 16 µg/mL (≈ 37.9 µM) in the data set on Haemophilus influenzae, 8 µg/mL (≈ 18.9 µM) against Staphylococcus aureus, 1 µg/mL (≈ 2.37 µM) in the data set on Streptococcus pneumoniae [3] and 4 µg/mL (≈ 9.47 µM) in the data set on Streptococcus pneumoniae [4]. In data set [2], this molecule gave a Ki of 4.5 µM.
In the case of `O=C(Cn1ccnc1)c1ccc(-c2ccc(N3C[C@H](Cn4ccnn4)OC3=O)cc2F)cn1`, the solubility (kinetic) in data set [1] turned out to be 12.5 µM (≈ 5.59 µg/mL). Besides, the results for the MIC against Haemophilus influenzae, in the data set with Staphylococcus aureus and against Streptococcus pneumoniae [4] were 2 µg/mL (≈ 4.47 µM), 0.25 µg/mL (≈ 0.559 µM) and 0.5 µg/mL (≈ 1.12 µM), respectively. This molecule also displayed a Ki in data set [2] of over 12 µM.
In data set [1], `CO[C@H](C)c1ccc(-c2ccc(N3C[C@H](Cn4ccnn4)OC3=O)cc2F)cn1` yielded a kinetic solubility of over 400 µM. Also, the MIC is 8 µg/mL (≈ 20.1 µM) against Haemophilus influenzae, 1 µg/mL (≈ 2.52 µM) with Staphylococcus aureus, 0.25 µg/mL (≈ 0.629 µM) with Streptococcus pneumoniae [3] and 2 µg/mL (≈ 5.03 µM) against Streptococcus pneumoniae [4]. The molecule also showed a Ki in data set [2] of 3 µM.
Regarding `CN1CCN(CCCC(O)c2ccc(-c3ccc(N4C[C@H](Cn5ccnn5)OC4=O)cc3F)cn2)CC1` (some centres not stated), in data set [1], the kinetic solubility was over 400 µM. In addition, the MIC stood at 8 µg/mL (≈ 15.7 µM) in the data set on Haemophilus influenzae, 2 µg/mL (≈ 3.92 µM) against Staphylococcus aureus, 0.25 µg/mL (≈ 0.491 µM) with Streptococcus pneumoniae [3] and 1 µg/mL (≈ 1.96 µM) in the data set with Streptococcus pneumoniae [4]. For the same molecule, the inhibition constant (Ki) in data set [2] was 41 µM.
In turn, `CC(C)C(O)c1ccc(-c2ccc(N3C[C@H](Cn4ccnn4)OC3=O)cc2F)cn1` (some centres not stated) registered a solubility (kinetic) in data set [1] of over 400 µM. In addition, the MIC in the data set on Haemophilus influenzae came to 16 µg/mL (≈ 38.9 µM); in the data set with Staphylococcus aureus it was 0.5 µg/mL (≈ 1.22 µM); in the data set on Streptococcus pneumoniae [3], 0.25 µg/mL (≈ 0.608 µM); in the data set on Streptococcus pneumoniae [4], 2 µg/mL (≈ 4.86 µM). Also, the Ki in data set [2] worked out at 11.3 µM.
Regarding `C[C@@H](O)c1ccc(-c2ccc(N3C[C@H](Cn4ccnn4)OC3=O)cc2F)cn1`, the kinetic solubility in data set [1] was over 400 µM. The MIC in the data set with Haemophilus influenzae was 2 µg/mL (≈ 5.22 µM); in the data set with Staphylococcus aureus, 0.25 µg/mL (≈ 0.652 µM); in the data set on Streptococcus pneumoniae [3] it was under 0.06 µg/mL; in the data set on Streptococcus pneumoniae [4], 1 µg/mL (≈ 2.61 µM). Further, the Ki in data set [2] came out at 4.3 µM.
Take `O=C1O[C@@H](Cn2ccnn2)CN1c1ccc(-c2ccc(C(O)C3CNC3)nc2)c(F)c1` (some centres not stated): in data set [1], the kinetic solubility was over 400 µM. Further, the MIC against Haemophilus influenzae is 64 µg/mL (≈ 151 µM); against Staphylococcus aureus, 64 µg/mL (≈ 151 µM); with Streptococcus pneumoniae [3], 16 µg/mL (≈ 37.7 µM); in the data set with Streptococcus pneumoniae [4], over 64 µg/mL. In data set [2], this molecule came in with a Ki of 58 µM.

(Values after ChEMBL document CHEMBL1148787, “Novel substituted (pyridin-3-yl)phenyloxazolidinones: antibacterial agents with reduced activity against monoamine oxidase A and increased solubility” (J Med Chem, 2007).)
